Experimental data reported in ChEMBL document CHEMBL4354861, “Re-Evaluating the Mechanism of Action of α,β-Unsaturated Carbonyl DUB Inhibitors b-AP15 and VLX1570: A Paradigmatic Example of Unspecific Protein Cross-linking with Michael Acceptor Motif-Containing Drugs” (J Med Chem, 2020).
Calls of active or inactive are those of the source. The rule behind the calls is not given here.

Assays:
HeLa = test: Cytotoxicity in human HeLa cells assessed as reduction in cell viability incubated for 72 hrs Cell-titer Glo reagent based assay; type: functional
Summary of the method: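 Tumor lines grown at 37 °C, 5% CO2 with 10% FBS (DMEM for HeLa and SiHa; RPMI for HCT116) and exposed to compound for 72 h. Viability read by CellTiter Glo luminescence; IC50 derived from n=6.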

[1] = molecular target: Ubiquitin carboxyl-terminal hydrolase 14 (Homo sapiens) (UniProt P54578); test: Inhibition of USP14 in intact human HeLa cells assessed as induction of formation of high molecular weight complexes with USP14 at 10 uM incubated for 2 hrs by immunoblot analysis; type: cell-based
Sequence of Ubiquitin carboxyl-terminal hydrolase 14 (Homo sapiens) (P54578 whole entry): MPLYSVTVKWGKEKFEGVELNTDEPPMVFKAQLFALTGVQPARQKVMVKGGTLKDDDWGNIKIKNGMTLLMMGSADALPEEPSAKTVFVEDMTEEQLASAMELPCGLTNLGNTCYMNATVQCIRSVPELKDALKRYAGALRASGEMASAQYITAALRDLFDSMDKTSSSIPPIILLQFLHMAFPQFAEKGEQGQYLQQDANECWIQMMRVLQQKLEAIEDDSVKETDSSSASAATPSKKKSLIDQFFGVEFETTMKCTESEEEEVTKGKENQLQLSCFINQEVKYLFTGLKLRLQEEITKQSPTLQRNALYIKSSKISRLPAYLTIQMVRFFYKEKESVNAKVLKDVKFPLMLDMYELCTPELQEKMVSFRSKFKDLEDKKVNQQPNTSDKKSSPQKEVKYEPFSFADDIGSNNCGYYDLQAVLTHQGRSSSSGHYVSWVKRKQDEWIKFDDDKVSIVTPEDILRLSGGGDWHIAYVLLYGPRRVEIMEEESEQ
Summary of the method: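 Intact HeLa cells (DMEM, 10% FBS, about 80% confluent) treated 2 h with vehicle or 10 μM compound, with or without 10 mM DTT or 10 mM GSH. Cells washed in cold PBS and lysed in RIPA with protease and phosphatase inhibitors. High-MW species detected by SDS-PAGE immunoblot; shorter exposures served as loading control.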

In the case of `C=CC(=O)N1C/C(=C\c2ccc([N+](=O)[O-])cc2)C(=O)/C(=C/c2ccc([N+](=O)[O-])cc2)C1`, the Activity (HeLa) is reported as “Active” and the inhibition [1] is reported as “Active”.
